From ChEMBL document CHEMBL1152866, “Modulation of gene expression via disruption of NF-kappaB signaling by a bacterial small molecule” (Science, 2008)
Active and inactive are the calls of the source.

What was measured:
[1] = system: MEF; assay: Effect on TNF-induced MCP1 mRNA expression in MEF by Northern blot analysis; format: functional, cell-based; settings: Mus musculus
[2] = biological target: MAP kinase p38 (Mus musculus) (UniProt P47811+O08911+Q9WUI1+Q9Z1B7); assay: Inhibition of LPS-induced p38 phosphorylation in C57BL/6 mouse alveolar macrophages measured up to 120 mins by Western blot analysis
[3] = system: Macrophage; assay: Inhibition of LPS-induced IL-12beta mRNA expression in mouse alveolar macrophages after 90 mins by Northern blot analysis; format: functional, cell-based
[4] = system: MEF; assay: Inhibition of LPS-induced RANTES mRNA expression in MEF after 90 mins by Northern blot analysis; format: functional, cell-based; settings: Mus musculus
[5] = system: BMDM; assay: Inhibition of LPS-induced IkappaBalpha mRNA expression in mouse BMDM up to 3 hrs by Northern blot analysis; format: functional, cell-based
[6] = biological target: Transcription factor p65 (Mus musculus) (UniProt Q04207); assay: Inhibition of LPS-induced RelA phosphorylation in mouse BMDM treated 2 hrs after LPS challenge measured up to 120 mins by Western blot analysis
Chain of Transcription factor p65 (Mus musculus) (Q04207 whole entry): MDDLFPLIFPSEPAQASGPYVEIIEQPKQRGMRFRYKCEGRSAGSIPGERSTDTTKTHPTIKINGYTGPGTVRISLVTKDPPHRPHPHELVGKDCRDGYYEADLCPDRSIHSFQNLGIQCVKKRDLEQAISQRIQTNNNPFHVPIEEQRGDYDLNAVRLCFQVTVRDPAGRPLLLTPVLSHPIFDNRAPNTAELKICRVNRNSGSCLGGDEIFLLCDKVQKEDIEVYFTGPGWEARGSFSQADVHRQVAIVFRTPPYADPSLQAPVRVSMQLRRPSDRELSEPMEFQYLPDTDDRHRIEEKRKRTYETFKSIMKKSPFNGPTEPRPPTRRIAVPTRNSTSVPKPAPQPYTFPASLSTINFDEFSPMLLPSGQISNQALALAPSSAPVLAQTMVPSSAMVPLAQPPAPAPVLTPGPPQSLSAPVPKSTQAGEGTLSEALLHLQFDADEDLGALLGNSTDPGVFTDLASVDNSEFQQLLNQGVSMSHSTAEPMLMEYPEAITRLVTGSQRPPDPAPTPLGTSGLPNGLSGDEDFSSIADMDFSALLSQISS

[7] = system: Epithelial cell; assay: Inhibition of TNF-induced IkappaBalpha expression in human bronchial epithelial cells up to 120 mins by Western blot analysis; format: functional, cell-based
[8] = biological target: T1, Inhibitor of nuclear factor kappa-B kinase subunit alpha (Homo sapiens) (UniProt O15111); assay: Inhibition of TNF-induced IkappaBalpha phosphorylation in human bronchial epithelial cells up to 120 mins by Western blot analysis; format: cell-based; settings: Epithelial cell
T1 sequence (whole entry): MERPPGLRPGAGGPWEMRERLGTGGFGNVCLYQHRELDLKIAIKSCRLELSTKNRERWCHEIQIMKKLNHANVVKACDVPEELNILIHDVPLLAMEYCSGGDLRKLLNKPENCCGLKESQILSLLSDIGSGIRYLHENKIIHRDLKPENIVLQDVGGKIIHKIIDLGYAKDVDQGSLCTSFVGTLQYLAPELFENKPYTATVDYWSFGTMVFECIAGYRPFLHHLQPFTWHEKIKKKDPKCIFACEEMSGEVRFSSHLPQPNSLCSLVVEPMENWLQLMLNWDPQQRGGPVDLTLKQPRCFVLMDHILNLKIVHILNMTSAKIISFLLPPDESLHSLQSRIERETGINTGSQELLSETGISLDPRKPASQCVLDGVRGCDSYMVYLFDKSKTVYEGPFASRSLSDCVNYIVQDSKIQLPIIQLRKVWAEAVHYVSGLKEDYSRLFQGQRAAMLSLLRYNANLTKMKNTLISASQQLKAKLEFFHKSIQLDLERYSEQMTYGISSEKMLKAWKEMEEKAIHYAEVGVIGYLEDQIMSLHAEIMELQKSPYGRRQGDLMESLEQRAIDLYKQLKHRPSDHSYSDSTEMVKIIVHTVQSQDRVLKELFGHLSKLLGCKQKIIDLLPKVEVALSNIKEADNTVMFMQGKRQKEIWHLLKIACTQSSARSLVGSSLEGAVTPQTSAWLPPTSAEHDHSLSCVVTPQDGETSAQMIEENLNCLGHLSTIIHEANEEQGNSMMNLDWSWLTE

[9] = system: Epithelial cell; assay: Induction of apoptosis in TNF-stimulated human bronchial epithelial cells assessed as PARP cleavage after 2 hrs by Western blot analysis; format: functional, cell-based
Procedure, shortened: (§1)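 WI38 lung fibroblasts and bronchial epithelial cells were stimulated for 2 hours. The same Western blot was probed for PARP cleavage, total IκBα and phosphorylated IκBα.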

[10] = system: BMDM; assay: Inhibition of LPS-induced IkappaBalpha expression in mouse BMDM measured up to 120 mins by Western blot analysis; format: functional, cell-based
[11] = species on record: Mus musculus; assay: Effect on IKK activity in LPS-induced mouse BMDM assessed as induction of phosphorylation of CREB treated 2 hrs after LPS challenge measured up to 120 mins by immunoblot analysis
[12] = biological target: T2, Inhibitor of nuclear factor kappa-B kinase subunit alpha (Mus musculus) (UniProt Q60680); assay: Inhibition of TNF-induced IkappaBalpha phosphorylation in mouse MEF up to 120 mins by Western blot analysis
T2 sequence (whole entry): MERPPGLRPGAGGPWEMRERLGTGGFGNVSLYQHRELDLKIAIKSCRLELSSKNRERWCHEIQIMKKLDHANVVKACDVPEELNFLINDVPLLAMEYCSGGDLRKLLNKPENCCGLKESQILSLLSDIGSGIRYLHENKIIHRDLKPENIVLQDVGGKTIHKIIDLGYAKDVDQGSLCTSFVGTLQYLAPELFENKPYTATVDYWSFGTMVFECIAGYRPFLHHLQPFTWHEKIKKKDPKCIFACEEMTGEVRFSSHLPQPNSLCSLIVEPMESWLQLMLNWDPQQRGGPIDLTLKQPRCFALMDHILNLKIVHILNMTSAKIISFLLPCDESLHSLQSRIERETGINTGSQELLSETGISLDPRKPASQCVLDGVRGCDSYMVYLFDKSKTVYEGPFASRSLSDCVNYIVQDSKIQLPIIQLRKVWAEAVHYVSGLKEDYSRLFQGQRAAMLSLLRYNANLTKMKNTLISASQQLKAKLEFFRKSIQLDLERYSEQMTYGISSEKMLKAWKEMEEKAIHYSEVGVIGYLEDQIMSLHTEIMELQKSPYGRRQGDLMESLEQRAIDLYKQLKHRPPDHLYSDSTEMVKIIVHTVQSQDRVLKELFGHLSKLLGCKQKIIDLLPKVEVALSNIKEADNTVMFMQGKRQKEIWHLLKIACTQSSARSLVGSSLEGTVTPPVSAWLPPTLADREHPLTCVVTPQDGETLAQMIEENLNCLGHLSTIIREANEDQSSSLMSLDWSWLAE

[13] = system: BMDM; assay: Induction of c-jun mRNA expression in mouse BMDM at 50 uM after 2 hrs by Northern blot analysis; format: functional
[14] = system: Macrophage; assay: Inhibition of LPS-induced IRF-1 mRNA expression in mouse alveolar macrophages after 90 mins by Northern blot analysis; format: functional, cell-based
[15] = system: WI-38; assay: Induction of apoptosis in TNF-stimulated human WI38 fibroblast assessed as PARP cleavage after 2 hrs by Western blot analysis; format: functional, cell-based; procedure, shortened: as §1
[16] = biological target: T1, Inhibitor of nuclear factor kappa-B kinase subunit alpha (Homo sapiens); assay: Inhibition of IkappaBalpha phosphorylation in human WI38 cells assessed after 2 hrs by Western blot analysis; format: cell-based; settings: WI-38; procedure, shortened: as §1
[17] = system: BMDM; assay: Inhibition of heat-killed Staphylococcus aureus-induced c-jun mRNA expression in mouse BMDM by Northern blot analysis; format: functional, cell-based
[18] = system: MEF; assay: Effect on TNF-induced IkappaBalpha mRNA expression in MEF by Northern blot analysis; format: functional, cell-based; settings: Mus musculus
[19] = biological target: MAP kinase p38 (Homo sapiens) (UniProt O15264+Q15759+Q16539+P53778); assay: Inhibition of LPS-induced p38 phosphorylation in human THP1 cells measured up to 120 mins by Western blot analysis; format: cell-based; settings: THP-1
[20] = system: MEF; assay: Inhibition of TNF-induced IkappaBalpha expression in mouse MEF up to 120 mins by Western blot analysis; format: functional, cell-based
[21] = system: Macrophage; assay: Inhibition of LPS-induced IP-10 mRNA expression in mouse alveolar macrophages after 90 mins by Northern blot analysis; format: functional, cell-based
[22] = system: BMDM; assay: Inhibition of LPS-induced IP-10 mRNA expression in mouse BMDM up to 3 hrs by Northern blot analysis; format: functional, cell-based

Measured: Activity

CCCCCCCCCC(=O)CC(=O)N[C@H]1CCOC1=O
active: [1] | [2] | [3] Dose-dependent effect | [4] Dose-dependent effect | [5] Dose-dependent effect | [6] | [7] | [8] | [9] | [10] | [11] | [12] | [13] | [14] Dose-dependent effect | [15] | [16] | [17] | [18] | [19] | [20] | [21] Dose-dependent effect | [22] Dose-dependent effect
